Data as given in PubChem BioAssay.
The source made the active and inactive calls.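 The calls were made as follows, unless noted: active = viability at or below 10% of carrier control in both of two separate runs; inconclusive = viability at or below 10% in only one of the two runs; inactive = the rest.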

Tests used:
[1] = Her2 expression decrease, cell viability multiplex – SKBR3 breast tumor cells, AlphaScreen, ATP viability, primary screen (AID 461;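 active = Her2 level under about 52% in both replicate screens, with viability over 70% of control, limit read from the data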;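 as to Her2 level: lower value means less Her2 protein in the cells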;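 as to viability: percent of carrier control wells set as 100% viability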); conditions: SKBR3 Her2 protein level, 18-24 h, measured here: SKBR3 viability, ATP luminescence, at 10 µM
[2] = molecular target: Receptor tyrosine-protein kinase erbB-2 (Homo sapiens) (UniProt P04626); assay: as above; conditions: 18-24 h, at 10 µM, stronger effect = lower value
Sequence of Receptor tyrosine-protein kinase erbB-2 (Homo sapiens) (P04626 whole entry, looked up): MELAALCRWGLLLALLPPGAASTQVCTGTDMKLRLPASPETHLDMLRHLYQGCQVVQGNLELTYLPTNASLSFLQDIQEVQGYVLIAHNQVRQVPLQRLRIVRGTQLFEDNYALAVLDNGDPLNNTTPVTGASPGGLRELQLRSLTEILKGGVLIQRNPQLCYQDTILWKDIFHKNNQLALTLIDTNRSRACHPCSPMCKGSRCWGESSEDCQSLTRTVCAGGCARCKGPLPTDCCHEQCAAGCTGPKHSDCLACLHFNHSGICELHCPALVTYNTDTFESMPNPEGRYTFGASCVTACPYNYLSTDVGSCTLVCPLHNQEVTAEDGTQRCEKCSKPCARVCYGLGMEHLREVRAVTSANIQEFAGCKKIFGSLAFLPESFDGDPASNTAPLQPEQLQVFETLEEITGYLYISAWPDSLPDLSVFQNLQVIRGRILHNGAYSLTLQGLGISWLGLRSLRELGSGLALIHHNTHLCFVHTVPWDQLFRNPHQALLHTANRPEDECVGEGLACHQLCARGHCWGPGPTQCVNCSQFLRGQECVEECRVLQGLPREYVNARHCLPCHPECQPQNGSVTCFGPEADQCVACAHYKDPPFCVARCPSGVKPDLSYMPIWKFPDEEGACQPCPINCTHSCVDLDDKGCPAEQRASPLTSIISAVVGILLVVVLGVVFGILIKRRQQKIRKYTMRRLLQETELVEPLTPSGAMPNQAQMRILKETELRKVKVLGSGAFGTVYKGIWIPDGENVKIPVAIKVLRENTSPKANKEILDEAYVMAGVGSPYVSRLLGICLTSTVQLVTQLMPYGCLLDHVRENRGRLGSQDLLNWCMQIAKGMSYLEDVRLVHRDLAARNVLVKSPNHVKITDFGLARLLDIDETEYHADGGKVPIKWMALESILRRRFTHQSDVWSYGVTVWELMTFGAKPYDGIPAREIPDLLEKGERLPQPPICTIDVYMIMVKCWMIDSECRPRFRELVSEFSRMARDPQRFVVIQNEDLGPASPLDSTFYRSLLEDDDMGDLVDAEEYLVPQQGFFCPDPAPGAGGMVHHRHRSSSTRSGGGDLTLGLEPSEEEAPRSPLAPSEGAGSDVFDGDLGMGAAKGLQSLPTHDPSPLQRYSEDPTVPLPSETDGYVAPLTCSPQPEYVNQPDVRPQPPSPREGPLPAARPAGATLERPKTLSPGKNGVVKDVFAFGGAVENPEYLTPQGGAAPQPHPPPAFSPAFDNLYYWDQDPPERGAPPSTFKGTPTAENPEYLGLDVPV

[3] = reduced viability of SK-BR-3 breast cancer cells – cell-based, 24 h, human, pilot screen (AID 572); conditions: SK-BR-3 viability, CellTiter-Glo luminescence, at 10 µM, stronger effect = lower value;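 also: compound exposure lasted between 18 and 24 h rather than exactly 24 h; 100% = carrier-treated control wells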
[4] = HUVEC growth inhibition – cell-based, human, primary screen (AID 575;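 active = viability at or below 30% in both replicate assays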;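 also: 100% = median of untreated cell wells with 0.1% DMSO on each plate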); conditions: HUVEC proliferation, CellTiter-Glo luminescence, 72 h; at 10 µM; stronger effect = lower value
How it was run: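 Assay system: primary human umbilical vein endothelial cells / Buffer or medium: endothelial basal medium with 2% FBS plus growth supplements / Compound dosing: one dose, 10 µM final, 0.1% DMSO / Timing: 72 h treatment at 37 °C / Signal: CTG luminescence / Benchmarks: 32 DMSO-only cell-control wells (high), 32 MePR drug-control wells (low) per plate / Plate: collagen-coated 384-well format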

[5] = H69AR cell proliferation blockers – human, duplicate replicates, primary screen (AID 580;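 active = viability at or under a set limit in both replicates, limit being median viability minus 3 SD, cut at about 48% in these data, passing the limit was not always enough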;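 also: 100% = mean luminescence of untreated wells and 0% = no signal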); conditions: H69AR lung tumor cells viability, ATP luminescence, 72 h; at 10 µM; stronger effect = lower value
[6] = MRP1 drug-resistance reversers in H69AR cells – cell-based, doxorubicin co-treatment, pilot screen (AID 601;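 active = viability loss from added drug above about 55%, and viability with drug at most 40%, in both replicates, limit read from the data, passing the limit was not always enough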); conditions: CellTiter-Glo, 72 h, at 10 µM; for differential viability (reversal): stronger effect = higher value
[7] = yeast transport mutant growth inhibition pilot in 384-well plates, post-Golgi transport modulator project (AID 636; in the data active = inhibition above about 31%); conditions: absorbance 615 nm, about 18 h, stronger effect = higher value
[8] = growth suppression of yeast trafficking mutant, preliminary HTS, modulators of trafficking downstream of Golgi apparatus project, 1536-format plate, OD 615 nm (AID 637; in the data active = inhibition above about 30%); conditions: yeast transport mutant growth, absorbance 615 nm, 18 h; stronger effect = higher value
[9] = H69AR cells + 2 uM doxorubicin, measured here: viability with 2 uM doxorubicin, stronger effect = lower value
[10] = H69AR cells, compound alone cytotoxicity

Compound | viability [1] [%] | Her2 level [2] | viability [3] | viability [4] | viability [5] | differential viability (reversal) ([6]; H69AR cells + 2 uM doxorubicin) | viability [6, 9] [%] | viability [6, 10] [%] | inhibition [7] | inhibition [8]
COc1ccc(C)cc1S(=O)(=O)N(C)CC(=O)Nc1ccc2c(c1)OCO2 | 129 | 98% (inactive) | 129% (inactive) | 92.7% (inactive) | 89.2% (inactive) | 1.07% (inactive) | 88.1 | 89.2 | -4.67% (inactive) | -4.92% (inactive)
CC(=O)Nc1cccc(NC(=O)C2CCCN2C(=O)Nc2ccc(C)cc2)c1 (stereo not given) | 89 | 93.5% (inactive) | 89% (inactive) | 99.9% (inactive) | 100% (inactive) | 10.7% (inactive) | 89.7 | 100 | -0.68% (inactive) | -6.89% (inactive)
C/C(=C\C(=O)c1ccc(F)cc1)Nc1ccc(N2CCOCC2)cc1 | 89.5 | 97% (inactive) | 89.5% (inactive) | 114% (inactive) | 90.9% (inactive) | 1.85% (inactive) | 89.1 | 90.9 | -4.4% (inactive) | -0.65% (inactive)
O=C(NCC1CCCO1)c1ccc(N2CCCCC2)nc1 (stereo not given) | 91.5 | 109% (inactive) | 91.5% (inactive) | 113% (inactive) | 90.1% (inactive) | 4.52% (inactive) | 85.6 | 90.1 | 0.26% (inactive) | -2.83% (inactive)
Cc1cncn1CCc1nc2c3ccccc3nc(=S)n2[nH]1 | 110 | 88.5% (inactive) | 110% (inactive) | 89.2% (inactive) | 88.8% (inactive) | -4.09% (inactive) | 92.9 | 88.8 | -3.68% (inactive) | -4.13% (inactive)
CCOc1cc(C2/C(=C(/O)c3ccc(OC(C)C)cc3)C(=O)C(=O)N2CCCOC)ccc1O (stereo not given) | 91.5 | 83.5% (inactive) | 91.5% (inactive) | 103% (inactive) | 99.1% (inactive) | 1.7% (inactive) | 97.4 | 99.1 | 1.82% (inactive) | 3.17% (inactive)
CC(C)CNC(=O)c1ccccc1NC(=O)CN(c1ccc2c(c1)OCCO2)S(C)(=O)=O | 92 | 121% (inactive) | 92% (inactive) | 96.8% (inactive) | 92.3% (inactive) | 1.55% (inactive) | 90.8 | 92.3 | -0.27% (inactive) | -8.23% (inactive)
Cc1ccc(N2C(N)=NC(N)=NC23CCCC3)c(C)c1 | 98.5 | 95% (inactive) | 98.5% (inactive) | 99.8% (inactive) | 106% (inactive) | 20.6% (inactive) | 85 | 106 | -4.68% (inactive) | 1.11% (inactive)
Cc1ccc(-c2nnc(-c3ccc(Br)cc3)o2)o1 | 100 | 93.5% (inactive) | 100% (inactive) | 99.9% (inactive) | 86.1% (inactive) | 1.58% (inactive) | 84.5 | 86.1 | -5.87% (inactive) | -1.64% (inactive)
Cc1cc(C)n2nc(SCC(=O)N(C)c3ccccc3)nc2n1 | 89.5 | 87% (inactive) | 89.5% (inactive) | 94.8% (inactive) | 104% (inactive) | 1.41% (inactive) | 102 | 104 | -7.57% (inactive) | 6.39% (inactive)
O=C1NC(=O)C2(CCC(C(=O)O)C2)N1 (stereo not given) | 93.5 | 84% (inactive) | 93.5% (inactive) | 96.4% (inactive) | 94.2% (inactive) | -0.33% (inactive) | 94.5 | 94.2 | -5.73% (inactive) | 2.46% (inactive)
CC1(C)Cc2c(sc3c2c(=N)n(Cc2ccco2)c(=O)n3Cc2ccccc2)CO1 | 98.5 | 88.5% (inactive) | 98.5% (inactive) | 90.1% (inactive) | 71.9% (inactive) | 28.9% (inactive) | 43 | 71.9 | -1.82% (inactive) | -1.27% (inactive)
CCOc1ccccc1C1CC(=O)Nc2cc3c(cc21)OCO3 (stereo not given) | 110 | 83.5% (inactive) | 110% (inactive) | 31% (inactive) | 23.7% (active) | -37.2% (inactive) | 60.9 | 23.7 | -4.61% (inactive) | 8.17% (inactive)
Cc1cccc2cc(CN(Cc3nnnn3C3CCCC3)C3CCCCC3)c(=O)[nH]c12 | 84.5 | 109% (inactive) | 84.5% (inactive) | 72.7% (inactive) | 79.4% (inactive) | 0.525% (inactive) | 78.9 | 79.4 | -1.71% (inactive) | -10.2% (inactive)
Cn1c(=O)[nH]c(=O)c2c1nc(N1CCCCCC1)n2CCCSc1nc2ccccc2o1 | 84.5 | 80% (inactive) | 84.5% (inactive) | 66.4% (inactive) | 80.7% (inactive) | 37% (inactive) | 43.7 | 80.7 | -5.68% (inactive) | 3.97% (inactive)
Cc1cc(NCCN2CCOCC2)n2nc(C)c(-c3ccccc3)c2n1 | 102 | 87% (inactive) | 102% (inactive) | 91.1% (inactive) | 96.4% (inactive) | 12.8% (inactive) | 83.6 | 96.4 | -0.52% (inactive) | -3.33% (inactive)
Cc1cccc(NC(=O)c2cc3ccccc3o2)c1 | 142 | 114% (inactive) | 142% (inactive) | 75.8% (inactive) | 86.3% (inactive) | 8.2% (inactive) | 78.1 | 86.3 | -7.4% (inactive) | -1.27% (inactive)
CCOc1ccc2c(c1)n(CO)c(=S)n2CO | 107 | 74% (inactive) | 107% (inactive) | 83.6% (inactive) | 89.6% (inactive) | 2.06% (inactive) | 87.5 | 89.6 | -2.53% (inactive) | 0.81% (inactive)
CC1=C(C(=O)NCc2ccccn2)C2(CCC(C)CC2)OC1=O (stereo not given) | 94.5 | 99% (inactive) | 94.5% (inactive) | 103% (inactive) | 89.4% (inactive) | -0.25% (inactive) | 89.7 | 89.4 | -5.47% (inactive) | -1.97% (inactive)
CCOC(=O)c1ccc(NC(=O)CSc2nnc(COc3ccccc3)n2C)cc1 | 110 | 113% (inactive) | 110% (inactive) | 85.3% (inactive) | 107% (inactive) | 8.77% (inactive) | 98.1 | 107 | -1.3% (inactive) | -9.67% (inactive)
CCOC(=O)c1sc(NC(=O)CSc2nnnn2-c2ccccc2)c(C(=O)OCC)c1C | 80 | 85% (inactive) | 80% (inactive) | 36.6% (inactive) | 65.7% (inactive) | 19.6% (inactive) | 46.1 | 65.7 | 4.68% (inactive) | -6.83% (inactive)
CCN(CC)c1nc2cc(OC)ccc2cc1C#N | 104 | 80.5% (inactive) | 104% (inactive) | 86.1% (inactive) | 68.2% (inactive) | -14.1% (inactive) | 82.3 | 68.2 | -2.86% (inactive) | -5.24% (inactive)
CC1(C)CC(=O)c2cnc(NC(=O)CSc3nc4ccccc4o3)nc2C1 | 96 | 98.5% (inactive) | 96% (inactive) | 81.4% (inactive) | 105% (inactive) | 9.52% (inactive) | 95.7 | 105 | -4.46% (inactive) | 0.83% (inactive)
C=CCSc1nc2c(c(=O)[nH]c(=O)n2C)n1CC | 78.5 | 74% (inactive) | 78.5% (inactive) | 85.7% (inactive) | 93.2% (inactive) | 7.82% (inactive) | 85.3 | 93.2 | -5.54% (inactive) | -3.11% (inactive)
CC(C)(C)c1cc(NS(=O)(=O)c2ccc3c(c2)OCCO3)on1 | 131 | 88% (inactive) | 131% (inactive) | 98.1% (inactive) | 89.6% (inactive) | -3.41% (inactive) | 93 | 89.6 | -1.3% (inactive) | 5.24% (inactive)
Cc1occc1C(=O)Nc1cccnc1 | 101 | 92% (inactive) | 101% (inactive) | 100% (inactive) | 97.7% (inactive) | 3.58% (inactive) | 94.1 | 97.7 | -7.73% (inactive) | 2.9% (inactive)
CC(C)(C)c1ccc(OCC(=O)O)cc1 | 102 | 96.5% (inactive) | 102% (inactive) | 108% (inactive) | 104% (inactive) | 13.4% (inactive) | 91 | 104 | -5.73% (inactive) | 8.69% (inactive)
NC(=O)c1oc2ccc(Cl)cc2c1NC(=O)CN1CCOCC1 | 93.5 | 81% (inactive) | 93.5% (inactive) | 85.3% (inactive) | 98.5% (inactive) | 10.1% (inactive) | 88.4 | 98.5 | -5.26% (inactive) | -2.36% (inactive)
Cc1nn(-c2ccccc2)c2c1C(O)n1c(nc3ccccc31)S2 (stereo not given) | 91 | 77.5% (inactive) | 91% (inactive) | 50.9% (inactive) | 26.2% (active) | -8.14% (inactive) | 34.4 | 26.2 | -6.85% (inactive) | -0.79% (inactive)
